Experimental data: ChEMBL document CHEMBL4765436, “Discovery, structure-activity relationship study and biological evaluation of 2-thioureidothiophene-3-carboxylates as a novel class of C-X-C chemokine receptor 2 (CXCR2) antagonists” (Eur J Med Chem, 2020)
Each block holds one compound with its values, some of them ahead of it. Active and inactive are the calls of the source. The calls are words filed in the database; no cut-off is given here.

Experiments:
[1] = biological target: T1, C-X-C chemokine receptor type 2 (Homo sapiens) (UniProt P25025); test: Antagonist activity at CXCR2 (unknown origin) expressed in HEK293T cells cotransfected with GFP assessed as inhibition of CXCL8-induced p38 phosphorylation at 10 uM post CXCL8 treatment by immunoblot assay; type: cell-based
T1 sequence (whole entry): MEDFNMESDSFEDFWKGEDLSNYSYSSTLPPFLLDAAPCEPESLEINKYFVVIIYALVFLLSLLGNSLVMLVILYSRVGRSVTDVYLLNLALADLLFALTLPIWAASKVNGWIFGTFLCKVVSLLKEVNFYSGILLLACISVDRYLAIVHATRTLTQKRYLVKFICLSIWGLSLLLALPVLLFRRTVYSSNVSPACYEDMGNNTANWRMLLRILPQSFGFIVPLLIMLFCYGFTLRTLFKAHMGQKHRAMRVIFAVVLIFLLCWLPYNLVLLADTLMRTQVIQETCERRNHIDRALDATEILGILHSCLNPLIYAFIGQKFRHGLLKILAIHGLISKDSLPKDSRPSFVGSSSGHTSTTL
Summary of the method: (§1)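 293T-CXCR2-GFP cells (5 x 10^5/well) were attached overnight, treated with compounds and lysed in RIPA buffer with protease/phosphatase inhibitors. Lysates were normalized by BCA and resolved on 10% SDS-PAGE. Blots were probed overnight at 4 °C with antibodies (1:500-1:1000) to p-ERK1/2, p-JNK, p-cJUN or p-p38, then with a fluorescent secondary antibody, and imaged by infrared imaging.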

[2] = biological target: T1, C-X-C chemokine receptor type 2 (Homo sapiens); test: Antagonist activity at CXCR2 (unknown origin) expressed in HEK293T cells cotransfected with GFP assessed as inhibition of CXCL8-induced cJUN phosphorylation at 10 uM post CXCL8 treatment by immunoblot assay; type: cell-based; summary of the method: as §1
[3] = biological target: T1, C-X-C chemokine receptor type 2 (Homo sapiens); test: Antagonist activity at CXCR2 (unknown origin) expressed in HEK293T cells cotransfected with GFP assessed as inhibition of CXCL8-induced JNK phosphorylation at 10 uM post CXCL8 treatment by immunoblot assay; type: cell-based; summary of the method: as §1
[4] = biological target: T1, C-X-C chemokine receptor type 2 (Homo sapiens); test: Antagonist activity at CXCR2 (unknown origin) expressed in HEK293T cells cotransfected with GFP assessed as inhibition of CXCL8-induced AKT phosphorylation at 10 uM post CXCL8 treatment by immunoblot assay; type: cell-based
U2OS = test: Antimigratory activity against human U2OS cells overexpressing CXCR2/bla assessed as reduction in CXCL8-mediated wound closure at 10 uM incubated for 20 mins followed by CXCL8 stimulation and measured after 24 hrs by Giemsa staining based scratch wound healing assay; type: functional, cell-based; conditions: time 24.3 hrs
Summary of the method: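 CXCR2-bla U2OS cells were seeded at 35000/well in DMEM with 1% FBS overnight and scratched with a pipette tip. Compounds (10 μM) were added for 20 min, then CXCL8 (60 nM) for 24 h; unstimulated wells served as control. Cells were methanol-fixed, Giemsa-stained and imaged by transmitted light. Two independent experiments were run in duplicate.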

[5] = biological target: T1, C-X-C chemokine receptor type 2 (Homo sapiens); test: Antagonist activity at CXCR2 (unknown origin) expressed in HEK293T cells cotransfected with GFP and p22F assessed as inhibition of […] at 15 uM incubated at 37 degC for 30 min and at room temperature for 30 min by fluorescence based assay; type: functional, cell-based; conditions: filed as antagonist, time 60.0 min
Summary of the method: (§2)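 293T-CXCR2-GFP cells were seeded at 30000 cells/well and loaded next day with Fluo-4 NW dye plus probenecid ([…] final). Loading was 30 min at 37 °C, then 30 min at room temperature, protected from light. Compound and CXCL8 (300 nM, by injector) were added. Fluorescence was read immediately (ex 490/em 535 nm) and normalized to the pre-stimulation baseline.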

[6] = biological target: T1, C-X-C chemokine receptor type 2 (Homo sapiens); test: Antagonist activity at CXCR2 (unknown origin) expressed in HEK293T cells cotransfected with GFP assessed as inhibition of CXCL8-induced ERK1/2 phosphorylation pretreated at 10 uM followed by treated with CXCL8 by immunoblot assay; type: cell-based; conditions: filed as antagonist; summary of the method: as §1
[7] = biological target: T1, C-X-C chemokine receptor type 2 (Homo sapiens); test: Antagonist activity at CXCR2 (unknown origin) expressed in HEK293T cells cotransfected with GFP and p22F assessed as inhibition of CXCL8-reduced cAMP production at 5 uM incubated for 10 mins followed by CXCL8 stimulation and measured after 10 mins by luminescence based assay; type: functional, cell-based; conditions: filed as antagonist, time 20.0 min
Summary of the method: (§3)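 293T-CXCR2-GFP-p22F cells express a cAMP-sensitive firefly luciferase. They were seeded at 30000 cells/well overnight in CO2-independent medium with 10% FBS, then incubated with 1% cAMP reagent for 2 h at 37 °C. Cells were pretreated with compound for 10 min, given CXCL8 (50 nM) for 10 min, then stimulated with forskolin (50 μM) until maximal signal (~80 min). Luminescence read-out.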

[8] = biological target: T1, C-X-C chemokine receptor type 2 (Homo sapiens); test: Antagonist activity at CXCR2 (unknown origin) expressed in HEK293T cells cotransfected with GFP assessed as inhibition of CXCL8-induced ERK1/2 phosphorylation pretreated at 10 to 30 uM followed by treated with CXCL8 by immunoblot assay; type: cell-based; conditions: dose 10-30 µM; summary of the method: as §1
[9] = biological target: T1, C-X-C chemokine receptor type 2 (Homo sapiens); test: Antagonist activity at CXCR2 (unknown origin) expressed in HEK293T cells cotransfected with GFP and p22F assessed as inhibition of CXCL8-reduced cAMP production at 10 uM incubated for 10 mins followed by CXCL8 stimulation and measured after 10 mins by luminescence based assay; type: functional, cell-based; conditions: time 20.0 min; summary of the method: as §3
[10] = biological target: T1, C-X-C chemokine receptor type 2 (Homo sapiens); test: Antagonist activity at CXCR2 (unknown origin) expressed in HEK293T cells cotransfected with GFP and p22F assessed as inhibition of […] at 30 uM incubated at 37 degC for 30 min and at room temperature for 30 min by fluorescence based assay; type: functional, cell-based; conditions: time 60.0 min; summary of the method: as §2
[11] = biological target: T2, C-X-C chemokine receptor type 2 (Homo sapiens, UniProt P25025); test: Inhibition of CXCR2 (unknown origin) expressed in HEK293T cells cotransfected with GFP-p22F assessed as reduction in IL-8-induced cAMP incubated for 10 mins followed by IL-8 stimulation and measured after 10 mins by luminescence based assay; type: functional, cell-based; summary of the method: as §3
T2 sequence (P25025 whole entry): T1 sequence (whole entry)

SK-OV-3 [12] = test: Inhibition of colony formation in human SK-OV-3 cells at 38 nM incubated for 7 to 10 days by crystal violet staining based assay; type: functional, cell-based; conditions: time 7-10 day
Summary of the method: (§4)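 Colony formation: cells were seeded at 300/well, attached overnight, then treated with compounds for 7-10 days until colonies formed in DMSO wells. Colonies were stained with 0.05% crystal violet for 30 min and washed with water.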

[13] = biological target: T1, C-X-C chemokine receptor type 2 (Homo sapiens); test: Antagonist activity at CXCR2 (unknown origin) expressed in HEK293T cells cotransfected with GFP assessed as inhibition of CXCL8-induced p38 phosphorylation at 10 to 30 uM post CXCL8 treatment by immunoblot assay; type: cell-based; conditions: dose 10-30 µM; summary of the method: as §1
SK-OV-3 [14] = test: Inhibition of colony formation in human SK-OV-3 cells at 8.9 to 20 uM incubated for 7 to 10 days in presence of doxorubicin by crystal violet staining based assay; type: functional, cell-based; conditions: dose 8.9-20 µM, time 7-10 day; summary of the method: as §4
[15] = biological target: T2, C-X-C chemokine receptor type 2; test: (§5) Antagonist activity at CXCR2 (unknown origin) expressed in U2OS cells cotransfected with beta-arrestin/TEV protease fusion protein and beta-lactamase assessed as inhibition of CXCL8-induced beta arrestin2 recruitment preincubated for 30 mins followed by CXCL8 stimulation and measured after 5 hrs by FRET based fluorescence/Tango assay; type: cell-based
[16] = biological target: T1, C-X-C chemokine receptor type 2 (Homo sapiens); test: Antagonist activity at CXCR2 (unknown origin) expressed in HEK293T cells cotransfected with GFP assessed as inhibition of CXCL8-induced AKT phosphorylation at 10 to 30 uM post CXCL8 treatment by immunoblot assay; type: cell-based; conditions: dose 10-30 µM
[17] = biological target: T1, C-X-C chemokine receptor type 2 (Homo sapiens); test: Antagonist activity at CXCR2 (unknown origin) expressed in HEK293T cells cotransfected with GFP assessed as inhibition of CXCL8-induced cJUN phosphorylation at 10 to 30 uM post CXCL8 treatment by immunoblot assay; type: cell-based; conditions: dose 10-30 µM; summary of the method: as §1
[18] = biological target: C-X-C chemokine receptor type 4 (Homo sapiens, UniProt P61073); test: Antagonist activity at CXCR4 (unknown origin) expressed in U2OS cells cotransfected with beta-arrestin/TEV protease fusion protein and beta-lactamase assessed as inhibition of SDF1-alpha-induced beta arrestin2 recruitment preincubated for 30 mins followed by SDF1-alpha stimulation and measured after 5 hrs by FRET based fluorescence/Tango assay
[19] = biological target: T1, C-X-C chemokine receptor type 2 (Homo sapiens); test: Antagonist activity at CXCR2 (unknown origin) expressed in HEK293T cells cotransfected with GFP assessed as inhibition of CXCL8-induced JNK phosphorylation at 10 to 30 uM post CXCL8 treatment by immunoblot assay; type: cell-based; conditions: dose 10-30 µM; summary of the method: as §1
[20] = biological target: T1, C-X-C chemokine receptor type 2 (Homo sapiens); test: as §5, with “recruitment at 10 uM” for “recruitment”, “assay relative to control” for “assay”; type: cell-based
Summary of the method: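 Tango assay: CXCR2-bla or CXCR4-bla U2OS cells were seeded at 11000/well for 24 h in DMEM with 1% dialyzed FBS. Cells were pretreated with inhibitor for 30 min, then given CXCL8 (12 nM; CXCR2) or SDF-1α (60 nM; CXCR4) for 5 h at 37 °C. […] IC50 is the mean±SD of ≥3 independent experiments.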

[21] = biological target: T3, Alpha-2A adrenergic receptor (Homo sapiens, UniProt P08913); test: Inhibition of alpha 2a-adrenergic receptor (unknown origin) by radioligand binding assay
T3 sequence (P08913 whole entry): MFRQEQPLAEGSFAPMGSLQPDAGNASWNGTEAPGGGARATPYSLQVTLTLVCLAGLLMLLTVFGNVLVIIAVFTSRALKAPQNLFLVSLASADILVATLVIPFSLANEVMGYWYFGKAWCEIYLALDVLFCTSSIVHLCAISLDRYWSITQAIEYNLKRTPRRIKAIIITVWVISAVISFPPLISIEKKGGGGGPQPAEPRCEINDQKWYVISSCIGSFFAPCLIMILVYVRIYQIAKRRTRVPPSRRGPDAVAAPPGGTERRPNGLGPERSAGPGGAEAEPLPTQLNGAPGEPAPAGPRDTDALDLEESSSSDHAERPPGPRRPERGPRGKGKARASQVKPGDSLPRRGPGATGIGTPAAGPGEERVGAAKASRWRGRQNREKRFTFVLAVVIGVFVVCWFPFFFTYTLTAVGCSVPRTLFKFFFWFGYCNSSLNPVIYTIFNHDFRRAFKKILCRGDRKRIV
Summary of the method: (§6)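 Secondary radioligand binding assay determining equilibrium binding affinity (Ki).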

Translocator protein [22] = biological target: T4, Translocator protein (Homo sapiens, UniProt P30536); test: Inhibition of PBR (unknown origin) at 10 uM by radioligand binding assay relative to control
Summary of the method: (§7)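 Primary radioligand binding screen across 50 GPCRs at a single concentration of 10 μM. Compounds with ≥50% inhibition went on to secondary binding.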

[23] = biological target: T5, 5-hydroxytryptamine receptor 2B (Homo sapiens, UniProt P41595); test: Inhibition of 5-HT2B (unknown origin) at 10 uM by radioligand binding assay relative to control; summary of the method: as §7
[24] = biological target: T6, Alpha-2A adrenergic receptor (Homo sapiens) (UniProt P08913); test: Inhibition of alpha 2a-adrenergic receptor (unknown origin) at 10 uM by radioligand binding assay relative to control; summary of the method: as §7
T6 sequence (whole entry): T3 sequence (P08913 whole entry)

[25] = biological target: T5, 5-hydroxytryptamine receptor 2B; test: Inhibition of 5-HT2B (unknown origin) by radioligand binding assay; summary of the method: as §6
Translocator protein [26] = biological target: T4, Translocator protein; test: Inhibition of PBR (unknown origin) by radioligand binding assay; summary of the method: as §6

T4 sequence (P30536 whole entry): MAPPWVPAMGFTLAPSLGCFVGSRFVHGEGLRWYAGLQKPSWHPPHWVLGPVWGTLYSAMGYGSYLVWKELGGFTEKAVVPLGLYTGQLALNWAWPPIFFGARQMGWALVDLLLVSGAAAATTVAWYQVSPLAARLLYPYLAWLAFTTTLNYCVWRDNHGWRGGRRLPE
Sequence of C-X-C chemokine receptor type 4 (P61073 whole entry, the tested form may be a part): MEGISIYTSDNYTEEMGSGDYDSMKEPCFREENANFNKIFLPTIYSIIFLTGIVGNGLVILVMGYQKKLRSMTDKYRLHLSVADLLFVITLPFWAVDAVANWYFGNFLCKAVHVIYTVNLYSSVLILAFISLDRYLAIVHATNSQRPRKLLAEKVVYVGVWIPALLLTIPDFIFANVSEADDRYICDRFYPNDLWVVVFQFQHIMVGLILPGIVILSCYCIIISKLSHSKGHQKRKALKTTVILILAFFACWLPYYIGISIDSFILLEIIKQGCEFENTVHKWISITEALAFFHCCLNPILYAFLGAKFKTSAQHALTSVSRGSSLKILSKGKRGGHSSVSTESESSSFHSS
T5 sequence (P41595 whole entry): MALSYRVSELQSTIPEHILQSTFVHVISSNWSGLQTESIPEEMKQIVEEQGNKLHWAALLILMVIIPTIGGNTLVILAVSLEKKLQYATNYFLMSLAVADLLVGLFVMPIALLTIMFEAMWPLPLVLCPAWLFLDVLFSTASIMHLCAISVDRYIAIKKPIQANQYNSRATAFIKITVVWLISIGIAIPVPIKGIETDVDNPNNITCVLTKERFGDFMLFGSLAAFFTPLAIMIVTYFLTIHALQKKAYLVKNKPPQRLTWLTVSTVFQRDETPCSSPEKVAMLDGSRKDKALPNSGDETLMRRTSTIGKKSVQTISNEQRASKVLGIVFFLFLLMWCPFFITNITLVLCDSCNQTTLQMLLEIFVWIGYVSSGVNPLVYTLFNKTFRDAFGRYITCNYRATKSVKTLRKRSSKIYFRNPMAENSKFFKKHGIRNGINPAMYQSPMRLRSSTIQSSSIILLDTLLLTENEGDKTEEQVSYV

Activity [1]: inactive | Activity [2]: inactive | Activity [3]: inactive | Activity [4]: inactive | Activity [5]: Active | Activity [6]: Active | Activity [7]: Active
SMILES: N#Cc1ccc(NC(=O)Nc2ccccc2Br)c2nn[nH]c12
inhibition (U2OS): Active

Activity [8]: inactive | Activity ([9]; filed as antagonist): Active | Activity [10]: inactive | IC50 [11]: 7.79 µM
SMILES: CSc1nnc2n(-c3ccccc3)c(=O)c3c4c(sc3n12)CCC[C@H]4C

SMILES: COc1cccc2c1C(=O)c1c(O)c3c(c(O)c1C2=O)C[C@@](O)(C(=O)CO)C[C@@H]3O[C@H]1C[C@H](N)[C@H](O)[C@H](C)O1
inhibition (SK-OV-3 [12]): inactive

Activity [13]: inactive | Activity ([8]; filed as antagonist): Active | IC50 [15]: 1.1 µM | Activity [16]: inactive | Activity [17]: inactive | IC50 [18]: > 30 µM | Activity [9]: inactive | Activity [19]: inactive | Activity [10]: inactive | inhibition [20]: 87%
SMILES: CC(C)(C)OC(=O)c1c(NC(=S)Nc2ccc(F)cc2)sc2c1CCOC2
inhibition (SK-OV-3 [14]): Active | inhibition (U2OS): Active

Ki [21]: > 10 µM | inhibition (Translocator protein [22]): 63.1% | inhibition [23]: 58% | IC50 [15]: 1.7 µM | inhibition [24]: 55.2% | Ki [25]: > 10 µM | IC50 [18]: > 15 µM | Ki (Translocator protein [26]): 4 µM
SMILES: CC1COCc2sc(NC(=S)Nc3ccccc3)c(C(=O)OC(C)(C)C)c21 (centres undefined)
inhibition (SK-OV-3 [14]): Active
